Screening results: PubChem, several laboratories
Shown are actives, neighbours in structure and some others; about 1.5% of the full set was active somewhere.
TPT1 inhibitor: C. albicans TPT1 enzyme inhibition | recombinant caTPT1, FP RNA substrate dephosphorylation | inhibition, % at 5 µM | 300,000 tested, 0.81% active | AID 1962;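 active = inhibition above the mean of all tested compounds plus 3 SD, set per screening campaign, cut at about 24% in these data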;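 also: plate controls were DMSO alone for no effect and ferristatin control at 100 nM for full effect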
Rpn11 inh: Rpn11 (human) deubiquitinase inhibition; human 26S proteasome, Ub4-pepOG fluorescence polarization; 20S core pre-blocked with epoxomicin; AID 588493; 360,000 tested, 0.59% active; calls only at 20 µM;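 active = inhibition at 20 µM, scaled to each plate's controls, above about 33%, limit read from the data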
CSN inh: blocks human CSN-mediated cullin deneddylation. Q92905. Purified CSN, SCF-Nedd8-OG deneddylation, fluorescence polarization. inhibition, % at 12.5 µM. 360,000 tested, 0.38% active. AID 651999;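 active = pattern-corrected inhibition above about 35%, with an unprinted fluorescence ratio check between 0.5 and 1.5, limit read from the data, passing the limit was not always enough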;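 also: 0% = enzyme with substrate and 100% = substrate without enzyme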
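Test system: purified human Csn5 enzyme expressed in HEK293T cells. Amount: 0.24 nM enzyme. Reagent: SCFSkp2-Nedd8OG substrate at 10 nM final. Schedule: 90 min incubation of compound, enzyme and substrate at room temperature. Detection: fluorescence polarization. Read-out: % inhibition of substrate cleavage by Csn5.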
HNF4A DNA FP: change in binding of human HNF4 alpha to DNA | P41235 | 360,000 tested, 0.3% active | HNF4a-FITC DNA binding, fluorescence polarization, 1 h | activity change, % at 10 µM | AID 1224865; in the data active = activity change above about 30%, passing the limit was not always enough
TPT1 inh confirm: confirmation of Candida albicans TPT1 inhibitors; shares compounds with TPT1 inhibitor; recombinant caTPT1, fluorescence polarization, RNase T1 coupled; inhibition, % at 5 µM; 2,400 tested, 74% active;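 active = inhibition above the primary screen limit, the mean inhibition of all tested compounds plus 3 SD, cut at about 25% in these data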
RNase T1 counter: blocks Aspergillus oryzae RNase T1, a TPT1 counter-screen; AID 2153; 2,400 tested, 83% active; inhibition, % at 5 µM; shares compounds with TPT1 inhibitor; RNase T1 cleavage, fluorescence polarization, 1536-well;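 active = inhibition above the solvent-only control well mean plus 3 SD, limit set per screening run, cut at about 23% in these data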;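 also: plate controls were DMSO wells with enzyme for no effect and wells without RNase T1 for full effect; inhibitors block cleavage so intact labeled substrate keeps polarization high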
Target sequence (P00651 whole entry, looked up): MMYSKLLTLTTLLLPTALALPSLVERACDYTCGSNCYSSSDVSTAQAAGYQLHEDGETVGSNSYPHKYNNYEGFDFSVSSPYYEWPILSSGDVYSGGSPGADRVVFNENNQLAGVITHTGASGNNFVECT
Rpn11 confirm: confirmation of human proteasome Rpn11 inhibitors; inhibition, % at 20 µM; AID 602318; shares compounds with Rpn11 inh; purified human 26S proteasome, Ub4-pepOG fluorescence polarization; proteasome pretreated with epoxomicin; 1,900 tested, 29% active
MMP-2 counter: blocks human MMP-2, flagging nonselective RPN11 hits; shares compounds with Rpn11 inh; recombinant MMP-2, FRET peptide cleavage fluorescence; inhibition, % at 20 µM; 1,900 tested, 4% active;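 also: human MMP-2 activated beforehand with APMA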
Thrombin FP: thrombin (bovine) inhibition counter-screen. shares compounds with Rpn11 inh. bovine thrombin cleavage of Ub4-pepOG, fluorescence polarization. inhibition, % at 20 µM. 1,900 tested, 13% active. AID 602333;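 active = mean inhibition at least 40% at 20 µM, or signal 3 deviations below plate average, so some actives read negative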;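 also: plate controls were thrombin with DMSO for no effect and buffer wells lacking thrombin for full effect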
Target sequence (P00735 whole entry, looked up): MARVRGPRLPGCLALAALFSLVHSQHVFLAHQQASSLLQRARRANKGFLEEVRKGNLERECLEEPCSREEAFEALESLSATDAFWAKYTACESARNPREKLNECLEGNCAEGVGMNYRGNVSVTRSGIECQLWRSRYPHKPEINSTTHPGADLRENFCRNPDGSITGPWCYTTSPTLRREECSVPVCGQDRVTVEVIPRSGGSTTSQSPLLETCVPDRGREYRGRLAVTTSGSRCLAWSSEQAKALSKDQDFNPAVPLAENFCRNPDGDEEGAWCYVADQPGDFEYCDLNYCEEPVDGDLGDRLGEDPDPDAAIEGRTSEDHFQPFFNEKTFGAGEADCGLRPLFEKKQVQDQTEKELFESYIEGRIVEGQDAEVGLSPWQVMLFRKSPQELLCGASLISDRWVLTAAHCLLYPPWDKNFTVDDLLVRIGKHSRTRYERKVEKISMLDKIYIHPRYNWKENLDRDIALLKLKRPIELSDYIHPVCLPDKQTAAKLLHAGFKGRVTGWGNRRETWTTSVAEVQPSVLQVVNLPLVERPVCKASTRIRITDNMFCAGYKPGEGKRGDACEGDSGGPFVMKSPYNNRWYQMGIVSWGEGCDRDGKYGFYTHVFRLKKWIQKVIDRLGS
* marks the source's active call; other numbers are inactive results; i = inactive; nt = no result given; + = active, no number. Rule as the data show it, unless noted: active = inhibition above about 40%; inactive = the rest.

SMILES | TPT1 inhibitor | Rpn11 inh | CSN inh | HNF4A DNA FP | TPT1 inh confirm | RNase T1 counter | Rpn11 confirm | MMP-2 counter | Thrombin FP
O=[N+]([O-])c1ccc(/C=N/Nc2ccc3ccccc3c2)o1 | 32.3* | + | 22.6 | 9.7 | 39.1* | 46.7* | 25.3 | 9.0 | 13.5
C[C@H](CO)N1C[C@H](C)[C@@H](CN(C)C(=O)NC2CCCCC2)Oc2ncc(Br)cc2C1=O | nt | i | 2.3 | 7.5 | nt | nt | nt | nt | nt
Cc1ccc(C(=O)/C=C/c2ccc(-c3ccc(C)cc3)o2)cc1 | 38.8* | + | 3.4 | 5.8 | 72.0* | 79.2* | 18.4 | 0.5 | -12.6
CCN1CCc2c(sc(NC(=O)c3ccc(S(=O)(=O)N(CC)c4ccccc4)cc3)c2C(N)=O)C1 | 97.2* | + | 10.7 | 29.1 | 102.8* | 107.4* | 75.9* | -245.7 | 10.9
N#Cc1ccsc1NC(=O)COc1ccc(-c2nnco2)cc1 | 16.1 | i | 8.9 | 6.6 | nt | nt | nt | nt | nt
O=[N+]([O-])c1ccc(N2CCCCC2)s1 | 34.7* | + | 23.9 | 25.3 | 34.3* | 45.8* | 43.8* | 6.2 | 35.1
C=CCn1c(=O)/c(=C\c2ccsc2)s/c1=C(/C#N)C(=O)NCCN1CCOCC1 | 3.3 | i | 5.1 | 0.0 | nt | nt | nt | nt | nt
COc1ccc(C(=O)c2c(N)sc3c2CCN(C(=O)OC(C)(C)C)C3)cc1 | 30.2* | + | 9.1 | 11.9 | 13.4 | 21.9* | 19.9 | 16.5 | 29.9
CCN1C(=O)/C(=C/c2c(C)nn(C)c2C)SC1=S | 24.3* | + | 10.0 | 10.3 | 34.0* | 44.6* | 32.8 | -32.2 | 21.4
O=C(Nc1ccccc1)C1Cc2c(-c3ccco3)ccnc2O1 (centres undefined) | nt | i | 3.3 | -1.8 | nt | nt | nt | nt | nt
CCOC(=O)CSc1nc2ccccc2n1C(=O)OCC | 38.7* | + | 8.7 | 22.3 | 37.0* | 47.4* | 51.1* | -17.6 | 31.5
COC(=O)c1c(-c2cccnc2)csc1NC(=O)c1cc(C)on1 | 44.0* | + | 15.0 | 24.4 | 50.4* | 65.6* | 52.7* | -17.8 | 32.5
Cc1ccc(C(=O)NC(C)c2nc3ccccc3n2CC(=O)Nc2c(C)cc(C)cc2C)cc1 (centres undefined) | 0.8 | nt | nt | nt | nt | nt | nt | nt | nt
COc1ccc(S(=O)(=O)N2N=C(c3ccc(NS(C)(=O)=O)cc3)CC2c2ccco2)cc1 (centres undefined) | 6.7 | i | -0.7 | 15.6 | nt | nt | nt | nt | nt
C/C(=N\Nc1nc(-c2cc(C)ccc2C)cs1)c1cc2c(ccc3ccccc32)oc1=O | 28.1* | + | -13.1 | 12.3 | 33.2* | 44.6* | 14.4 | -11.8 | -8.5
CCOc1cc(/C=C/C(=O)c2ccc(OC)c(CN3CCOCC3)c2)cc(Br)c1O | 55.4* | + | 20.8 | 5.2 | 80.6* | 85.9* | 72.2* | 2.2 | 79.9*
CN(CC(=O)Nc1ccc(F)cc1)C(=O)Cn1cnc2ccc(Cl)cc2c1=O | nt | i | -3.5 | 1.5 | nt | nt | nt | nt | nt
N#Cc1c(-c2ccco2)cc(-c2ccc(F)cc2)nc1N | 24.7* | + | 27.1 | 43.5* | 29.8* | 38.5* | 49.8* | -1.8 | 38.1
CCCc1cc(=O)[nH]c(SCC(=O)Nc2cc(S(=O)(=O)N3CCOCC3)ccc2N(CC)CC)n1 | nt | i | 2.7 | 0.3 | nt | nt | nt | nt | nt
O=c1ccnc(Nc2ccc([N+](=O)[O-])cc2)[nH]1 | -3.3 | i | 3.2 | -2.5 | nt | nt | nt | nt | nt
CCc1ccc(-c2cc(C(=O)N/N=C/c3ccccn3)[nH]n2)cc1 | 0.0 | i | 1.7 | 4.8 | nt | nt | nt | nt | nt
Cc1cc(=O)[nH]c(N/N=C/c2c(O)n(-c3ccccc3)c(=O)c3ccccc23)n1 | 36.0* | + | -3.9 | 21.0 | 32.0* | 38.9* | 43.2* | -59.0 | 13.1
CCn1c(C)cc(/C=C2/SC(=S)N(CC(=O)O)C2=O)c1C | 83.1* | + | 28.1 | 44.2* | 94.3* | 102.3* | 96.9* | -16.6 | 63.1*
Cc1ccc(CO/N=C\Cc2snc(Sc3ncc(C(F)(F)F)cc3Cl)c2C#N)cc1 | 35.2* | + | 19.9 | 19.9 | 27.0* | 34.1* | 60.1* | 9.7 | 49.1*
Cc1ccc(-n2c(N)c(-c3nc4ccccc4n3C)sc2=S)cc1 | -0.5 | i | 3.9 | 6.4 | nt | nt | nt | nt | nt
SMILES | TPT1 inhibitor | Rpn11 inh | CSN inh | HNF4A DNA FP | TPT1 inh confirm | RNase T1 counter | Rpn11 confirm | MMP-2 counter | Thrombin FP
CCC(c1nc2ccccc2[nH]1)N(Cc1cccnc1)C(=O)c1cc(-c2ccccc2)on1 (centres undefined) | nt | i | -2.9 | 2.0 | nt | nt | nt | nt | nt
COc1ccc(CN(CCN(C)C)c2ccccn2)cc1 | 3.4 | i | -2.2 | -1.0 | nt | nt | nt | nt | nt
C#CCOCCOCCOCCNc1nc(N2CCN(C(=O)CCCCCCCCCCNC(=O)[C@H](CCCCN)n3cc(C)nn3)CC2)nc(N2CCN(C(=O)CCCCCCCCCCNC(=O)[C@@H]([C@H](C)O)n3cc(C)nn3)CC2)n1 | -3.0 | i | -2.3 | -0.8 | nt | nt | nt | nt | nt
CC(=Nc1ccc(C)cc1C)c1sc2ccccc2c1O | 55.4* | + | 6.0 | 20.9 | 78.9* | 93.5* | 24.8 | 10.1 | 2.3
COc1cc(/C=C2/CCC/C(=C\c3cc(O)c(OC)c(Cl)c3)C2=O)cc(Cl)c1O | 36.4* | + | 9.4 | 14.6 | 18.7 | 23.2* | 7.2 | 46.9* | 5.3
C[C@@H]1CN([C@@H](C)CO)S(=O)(=O)c2ccc(Br)cc2O[C@@H]1CN(C)C(=O)c1ccncc1 | nt | i | -1.9 | 0.8 | nt | nt | nt | nt | nt
O=C1OC(c2cccs2)=N/C1=C\c1ccc(-c2cccc(Cl)c2)o1 | 40.2* | + | 17.1 | 11.7 | 166.5* | 171.0* | 4.8 | -5.1 | 9.5
CC(C)c1ccc2c(c1)C1Cc3ccccc3C1N2 (centres undefined) | 28.6* | + | 13.6 | -0.3 | 13.4 | 21.5* | 1.7 | 5.8 | -3.2
CC(=O)c1ccc(OC2(C)CCN(CCOc3ccc(C)cc3)C2)cc1 (centres undefined) | nt | i | 0.5 | -0.9 | nt | nt | nt | nt | nt
COc1cc(/C=C2\CC/C(=C\c3cc(OC)c(O)c(OC)c3)C2=O)cc(OC)c1O | 91.0* | + | 123.7 | 25.0 | 95.0* | 100.6* | 88.6* | 5.4 | 80.5*
O=C1/C(=C/c2ccc(O)c(O)c2)Oc2cc(O)ccc21 | 43.9* | + | 29.6 | 19.5 | 57.7* | 66.7* | 49.0* | 3.5 | 29.9
C=CC[C@@H](CC(=O)N[C@H](CO)Cc1ccccc1)C(=O)N[C@H](COC(=O)[C@@H](CC=C)Cc1ccc(F)cc1)Cc1c[nH]c2ccccc12 | nt | i | -0.3 | 0.1 | nt | nt | nt | nt | nt
O=C(NC(Cc1ccccc1)C(=O)O)/C(=C\c1cccc([N+](=O)[O-])c1)NC(=O)c1ccco1 (centres undefined) | -0.9 | i | -0.1 | -0.5 | nt | nt | nt | nt | nt
COc1ccc(S(=O)(=O)N2CCOCC2)cc1NC(=O)CN1C(=O)NC2(CCCC2)C1=O | nt | i | 1.6 | -4.4 | nt | nt | nt | nt | nt
O=c1c(/C=N/Nc2ccccc2)c(Sc2nnnn2-c2ccccc2)nc2ccccn12 | nt | nt | 45.5 | -6.7 | nt | nt | nt | nt | nt
